The source made the active and inactive calls. The calls are words filed in the database; no cut-off is given here.
Columns and labels:
[1] = test system: U2OS; assay: Activation of p53 in human U2OS cells expressing EGFP assessed as increase of EGFP expression at 2.5 uM after 48 hrs relative to Nutlin-3; type: cell-based
How it was run: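 U2OS-pLV cells carrying an integrated p53-responsive EGFP reporter; compounds at 2.5 μM for 48 h. Read-out is the percentage of EGFP-positive cells, counted by high-content screening. The value is the ratio to the response with Nutlin-3, which is set as 1.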

[2] = test system: U2OS; assay: Cytotoxicity against human p53 deficient U2OS cells assessed as number of cells by Hoechst stain staining relative to Nutlin-3; type: functional
How it was run: (§1)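 p53+ and p53− cells treated, then Hoechst-stained; surviving cells counted. The value is the ratio of compound effect to Nutlin-3 effect, which is set as 1.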

[3] = test system: U2OS; assay: Cytotoxicity against human U2OS cells expressing p53 assessed as number of cells by Hoechst stain staining relative to Nutlin-3; type: functional; how it was run: as §1
[4] = Chemical stability of the compound assessed as compound hydrolysis at 50 uM in Opti-Mem solution incubated for 12 hrs at pH 7.5 at 37 degC by UV-visible spectrometry; type: physicochemical; conditions: buffer, pH 7.5, 12 h
[5] = Chemical stability of the compound assessed as compound hydrolysis at 50 uM in HEPES buffer incubated for 12 hrs at pH 7.5 at 37 degC by UV-visible spectrometry; type: physicochemical; conditions: pH 7.5, 12 h
How it was run: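 Hydrolysis followed by UV−vis spectrometry after incubation for 12 h at pH 7.5 and 37 °C.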

[6] = test system: U2OS; assay: Activation of p53 in human U2OS cells assessed as increase of MDM2 expression at 2.5 uM after 12 hrs by Western blotting; type: cell-based
[7] = test system: U2OS; assay: Activation of p53 in human U2OS cells assessed as increase of MDM2 expression at 0.5 uM after 12 hrs by Western blotting; type: cell-based
[8] = biological target: Cellular tumor antigen p53 (Homo sapiens) (UniProt P04637); assay: Stabilization of p53 in human U2OS cells assessed as intracellular p53 level at 0.5 uM after 12 hrs by Western blotting; type: cell-based
Chain of Cellular tumor antigen p53 (Homo sapiens) (P04637 whole entry, looked up): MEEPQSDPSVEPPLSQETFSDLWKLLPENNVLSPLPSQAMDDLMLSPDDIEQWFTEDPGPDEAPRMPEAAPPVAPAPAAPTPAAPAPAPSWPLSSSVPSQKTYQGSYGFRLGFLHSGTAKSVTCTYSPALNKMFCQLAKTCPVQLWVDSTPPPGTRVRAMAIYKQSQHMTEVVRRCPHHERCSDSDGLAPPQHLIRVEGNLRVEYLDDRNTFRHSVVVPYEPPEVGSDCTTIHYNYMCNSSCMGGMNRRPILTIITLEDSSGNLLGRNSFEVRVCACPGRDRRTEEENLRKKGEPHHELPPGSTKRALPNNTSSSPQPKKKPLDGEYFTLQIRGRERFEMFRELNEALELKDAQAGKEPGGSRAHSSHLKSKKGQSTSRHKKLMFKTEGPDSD

Structure (SMILES) | Ratio [1] | Ratio [2] | Ratio [3] | further results
O=C(NCc1ccccc1)c1ccc(/N=C2\C(=O)N(CN3CCC(Cc4ccccc4)CC3)c3ccccc32)cc1 | 4.9 | 0.32 | 0.14 | 
O=C1C(=O)N(CN2CCN(c3ccccc3)CC2)c2ccccc21 |  |  |  | Stability [4]: Unstable; Stability [5]: Unstable
C[C@H](NC(=O)c1ccc(/N=C2\C(=O)N(CN3CCN(Cc4ccccc4)CC3)c3ccccc32)cc1)c1ccccc1 | 8.7 | 0.27 | 0.04 | 
O=C(NCc1ccccc1)c1ccc(/N=C2\C(=O)N(CN3CCN(c4ccccc4F)CC3)c3ccccc32)cc1 | 3.6 | 0.24 | 0.11 | 
CN(Cc1ccccc1)CN1C(=O)/C(=N\c2ccc(C(=O)NCc3ccccc3)cc2)c2ccccc21 | 3.1 | 0.41 | 0.14 | 
O=C1Nc2ccccc2/C1=N/c1ccc(C(=O)NCc2ccccc2)cc1 |  |  |  | Stability [4]: Unstable; Stability [5]: Unstable
O=C(NCc1ccccc1)c1ccc(/N=C2\C(=O)N(CN3CCN(c4ccccc4)CC3)c3ccccc32)cc1 | 3.9 | 0.4 | 0.22 | Activity [6]: inactive
COc1ccc(C2=N[C@@H](c3ccc(Cl)cc3)[C@@H](c3ccc(Cl)cc3)N2C(=O)N2CCNC(=O)C2)c(OC(C)C)c1 |  |  |  | Activity [6]: inactive
COc1cccc2c1C(=O)c1c(O)c3c(c(O)c1C2=O)C[C@@](O)(C(=O)CO)C[C@@H]3O[C@H]1C[C@H](N)[C@H](O)[C@H](C)O1 |  |  |  | Activity [7]: inactive; Activity [8]: Active
O=C(NCc1ccccc1)c1ccc(/N=C2\C(=O)N(CN3CCN(Cc4ccccc4)CC3)c3ccccc32)cc1 | 4.2 | 0.19 | 0.1 | 
